Experimental findings from ChEMBL document CHEMBL1126839, “Imidazol-1-yl and pyridin-3-yl derivatives of 4-phenyl-1,4-dihydropyridines combining Ca2+ antagonism and thromboxane A2 synthase inhibition” (J Med Chem, 1993) are described below.

Assay [1] is filed under the species Cavia porcellus. Description: Inhibition of K+ induced contractions of the isolated guinea pig ileum. The assay is classed as functional.
The next assay deals with T1, Thromboxane-A synthase (Rattus norvegicus, UniProt P49430).
T1 sequence (P49430 whole entry): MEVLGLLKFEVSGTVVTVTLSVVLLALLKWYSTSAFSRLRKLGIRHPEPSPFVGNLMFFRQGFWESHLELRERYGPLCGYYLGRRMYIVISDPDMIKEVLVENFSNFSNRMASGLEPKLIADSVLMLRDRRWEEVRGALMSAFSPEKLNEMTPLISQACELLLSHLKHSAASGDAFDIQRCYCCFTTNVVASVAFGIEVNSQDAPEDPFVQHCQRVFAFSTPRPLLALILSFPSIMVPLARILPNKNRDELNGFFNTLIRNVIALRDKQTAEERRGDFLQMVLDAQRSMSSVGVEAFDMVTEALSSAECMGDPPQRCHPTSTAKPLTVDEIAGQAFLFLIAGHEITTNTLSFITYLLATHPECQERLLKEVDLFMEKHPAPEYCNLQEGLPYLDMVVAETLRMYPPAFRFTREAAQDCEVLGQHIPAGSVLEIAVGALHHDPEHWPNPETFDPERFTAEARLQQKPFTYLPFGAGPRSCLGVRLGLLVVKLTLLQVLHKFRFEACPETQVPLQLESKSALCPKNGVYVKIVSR
Description: In vitro inhibition of thromboxane B2 production in rat whole blood. The assay is classed as functional, tissue-based.

Assay [2] is filed under the species Cavia porcellus. Description: Tested for [Ca2+] antagonism in guinea pig atria. The assay is classed as functional. The method, boiled down: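 Male guinea pig (0.5–0.8 kg) spontaneously beating atria in oxygenated (95% O2/5% CO2) Locke solution at 37 °C under 1 g preload, rested 60 min. Compounds added cumulatively with 30 min contact per concentration. Isometric contraction recorded; IC25 from computerized regression analysis.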

For assay [3], the species on record is Cavia porcellus. Briefly: Tested for [Ca2+] antagonism in guinea pig ileum. The assay is classed as functional. The method, boiled down:
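Screening preparation under 1 g tension; isometric contractions to 60 mM KCl elicited at 15-min intervals without and with increasing compound concentrations. IC50 (concentration inhibiting the KCl response by 50%) from least-squares regression.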

For a further assay, the species on record is Oryctolagus cuniculus. Description: Tested for [Ca2+] antagonism in rabbit renal artery. The assay is classed as functional. The method, boiled down: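 Isolated renal artery under 1 g tension; isometric contractions to 60 mM KCl repeated at 30 min intervals without and with increasing concentrations of test compound or nifedipine as reference. IC50 from the concentration–response.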

The species named for assay [4] is Cavia porcellus. Briefly: Tested for [Ca2+] antagonism in guinea pig right ventricle. The assay is classed as functional. The conditions noted are these: Heart right ventricle. The method, boiled down: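 Male guinea pig (0.5–0.8 kg) right ventricular strips (10 × 2 mm) in oxygenated Tyrode at 29 °C, 1 g preload. Electrically paced (3 ms, 2 Hz) for 60 min, depolarized with 22 mM KCl, then contractility restored with 10 μM histamine at 0.2 Hz pacing. Isometric contraction recorded; IC50 from computerized regression analysis.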

Regarding `CCOC(=O)C1=C(C)N=C(C)/C(=C(/O)OCC)C1c1ccccc1-n1ccnc1` (centres undefined), the IC50 – broadly, the midpoint of a concentration-inhibition curve – in the assay listed under Cavia porcellus [1] was 460 nM; against Thromboxane-A synthase, more than 1000 nM.

Consider `CO/C(O)=C1\C(C)=NC(C)=C(C(C)=O)C1c1cccc(-n2ccnc2)c1` (centres undefined), for which the IC50 in the assay filed under Cavia porcellus [1] was more than 10000 nM; on Thromboxane-A synthase it was 260 nM.

On to `CCO/C(O)=C1\C(C)=NC(C)=C(C(=O)OCCN(C)Cc2ccccc2)C1c1cccc(-n2ccnc2)c1` (centres undefined), for which the half-maximal inhibitory concentration (IC50) in the assay listed under Cavia porcellus [1] is 50 nM; on Thromboxane-A synthase it was 220 nM.

In the case of `CCOC(=O)C1=C(C)N=C(C)/C(=C(/O)OCC)C1c1cccc(-n2ccnc2)c1` (centres undefined), the IC25 (in general, the concentration needed for an effect of 25%) in the assay filed under Cavia porcellus [2] was 94.2 nM. In addition, the IC50 in the assay filed under Cavia porcellus [3] stood at 61.5 nM; in the assay listed under Cavia porcellus [1] it was 60 nM; in the assay filed under Oryctolagus cuniculus, 111 nM; on Thromboxane-A synthase, 170 nM; in the assay filed under Cavia porcellus [4], 2150 nM.

`CCO/C(O)=C1\C(C)=NC(C)=C(C(=O)O)C1c1cccc(-n2ccnc2)c1` (centres undefined): the half-maximal inhibitory concentration (IC50) is 1960 nM in the assay listed under Cavia porcellus [1] and more than 1000 nM against Thromboxane-A synthase.

Consider `CCOC(=O)C1=C(C)N=C(C)/C(=C(/O)OCC)C1c1cccc(-c2cccnc2)c1` (centres undefined), for which the figures for the IC50 in the assay filed under Cavia porcellus [1] and against Thromboxane-A synthase were 100 nM and 280 nM, respectively.

Turning to `CC1=NC(C)=C(C(=O)OCC(C)C)C(c2cccc(-c3cccnc3)c2)/C1=C(\O)OCC(C)C` (centres undefined), the 50% inhibitory concentration (IC50) in the assay listed under Cavia porcellus [1] was 1500 nM; against Thromboxane-A synthase, more than 1000 nM.

Turning to `CCO/C(O)=C1\C(C)=NC(C)=C(C(=O)OCCN(C)Cc2ccccc2)C1c1cccc(-c2cccnc2)c1` (centres undefined), the half-maximal inhibitory concentration (IC50) in the assay filed under Cavia porcellus [1] was 60 nM; on Thromboxane-A synthase, more than 1000 nM.

For `CCOC(=O)C1=C(CC)N=C(CC)/C(=C(/O)OCC)C1c1cccc(-n2ccnc2)c1` (centres undefined), the values for the half-inhibitory concentration (IC50) in the assay listed under Cavia porcellus [1] and at Thromboxane-A synthase were 970 nM and more than 1000 nM, respectively.

Turning to `CCO/C(O)=C1\C(COC)=NC(C)=C(C(=O)OC)C1c1cccc(-n2ccnc2)c1` (centres undefined), the half-inhibitory concentration (IC50) in the assay filed under Cavia porcellus [1] was 1950 nM; against Thromboxane-A synthase it was 400 nM.

For the compound `CCOC(=O)C1=C(C)N=C(C)/C(=C(/O)OCC)C1c1cccc(Cn2ccnc2)c1` (centres undefined), the IC50 is 1670 nM in the assay listed under Cavia porcellus [1] and 730 nM on Thromboxane-A synthase.

Consider `CCOC(=O)C1=C(C)N=C(C)/C(=C(/O)OCC)C1c1ccc(-n2ccnc2)cc1` (centres undefined), for which the half-inhibitory concentration (IC50) in the assay filed under Cavia porcellus [1] is 23000 nM; against Thromboxane-A synthase, more than 1000 nM.

Turning to `CCO/C(O)=C1\C(C)=NC(C)=C(C(=O)OC)C1c1cccc(-n2ccnc2)c1` (centres undefined), the values for the half-inhibitory concentration (IC50) in the assay listed under Cavia porcellus [1] and at Thromboxane-A synthase were 260 nM and 240 nM, respectively.

`COC(=O)C1=C(C)N=C(C)/C(=C(/O)OC)C1c1cccc(-n2ccnc2)c1` (centres undefined): the results for the IC50 in the assay filed under Cavia porcellus [1] and against Thromboxane-A synthase were 850 nM and 270 nM, respectively.

For `CCOC(=O)C1=C(C)N(C)C(C)=C(C(=O)OCC)C1c1cccc(-n2ccnc2)c1`, the IC50 in the assay listed under Cavia porcellus [1] was 8840 nM; against Thromboxane-A synthase it was 640 nM.

On to `CCOC(=O)c1c(C)nc(C)c(C(=O)OCC)c1-c1cccc(-n2ccnc2)c1`, for which the IC50 in the assay listed under Cavia porcellus [1] is more than 10000 nM; against Thromboxane-A synthase, more than 1000 nM.

Take `CCO/C(O)=C1\C(COCCN)=NC(C)=C(C(=O)OC)C1c1cccc(-n2ccnc2)c1` (centres undefined): the IC50 in the assay listed under Cavia porcellus [1] came out at 2370 nM; on Thromboxane-A synthase, 300 nM.

Consider `COC(=O)C1=C(C)NC(C)=C(C(=O)OC)C1c1ccccc1[N+](=O)[O-]` [NIFEDIPINE], for which the IC25 in the assay filed under Cavia porcellus [2] amounted to 31.5 nM. Also, the IC50 is 4.7 nM in the assay filed under Cavia porcellus [3]; 4 nM in the assay filed under Cavia porcellus [1]; 6.9 nM in the assay filed under Oryctolagus cuniculus; more than 10000 nM against Thromboxane-A synthase; 57.8 nM in the assay listed under Cavia porcellus [4].
